Measured values from ChEMBL document CHEMBL1152138, “Clubbed [1,2,3] triazoles by fluorine benzimidazole: a novel approach to H37Rv inhibitors as a potential treatment for tuberculosis” (Bioorg Med Chem Lett, 2008).
Converted amounts (≈) assume the structure as drawn. “And” between values parts separate entries of the source, which are not always exact repeats. Equal values may be shown once.

What was measured:
[1] = tested on: Mycobacterium tuberculosis; experiment: Antitubercular activity against Mycobacterium tuberculosis H37Rv ATCC 27294 at 6.25 ug/mL by microplate alamar blue assay; format: functional; conditions: read-out: GI
Procedure, shortened: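 Primary screen against M. tuberculosis H37Rv (ATCC 27294) at a single concentration of 6.25 µg/mL. Broth microdilution Microplate Alamar Blue Assay in BACTEC 12B medium. Fluorescent compounds were instead run in the BACTEC 460 radiometric system. Percent growth inhibition reported; >95% counted as active. Rifampin used as reference.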

[2] = tested on: Mycobacterium tuberculosis; experiment: Antitubercular activity against Mycobacterium tuberculosis H37Rv ATCC 27294 by microplate alamar blue assay; format: functional
Procedure, shortened: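 Compounds active in the primary screen were retested at lower concentrations against H37Rv by Microplate Alamar Blue Assay. MIC taken as the lowest concentration giving a 95% reduction in fluorescence relative to controls. Rifampin used as reference.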

[3] = tested on: Pseudomonas aeruginosa; experiment: Antimicrobial activity against Pseudomonas aeruginosa after 24 hrs by well diffusion method; format: functional
Procedure, shortened: (§1)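 Well diffusion on nutrient agar. 10 mm wells cut with a sterile cork borer. Plates swab-inoculated from a 24 h bacterial subculture in nutrient broth. Compounds dissolved in chloroform and added to wells at 50 and 100 µM. Gentamycin used as standard. % inhibition derived from inhibition zone diameter.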

[4] = tested on: Staphylococcus aureus; experiment: Antimicrobial activity against Staphylococcus aureus after 24 hrs by well diffusion method; format: functional; procedure, shortened: as §1
[5] = Cytotoxicity against african green monkey Vero C1008 cells at 6.25 to 50 ug/mL by neutral-red uptake assay; format: cell-based; conditions: chlorocebus sabaeus
Procedure, shortened: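 Vero C-1008 cells exposed to compounds at 6.25–50 µg/mL. Cytotoxicity read out by neutral red uptake.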

[6] = tested on: Escherichia coli; experiment: Antimicrobial activity against Escherichia coli after 24 hrs by well diffusion method; format: functional; procedure, shortened: as §1
[7] = tested on: Salmonella typhi; experiment: Antimicrobial activity against Salmonella typhosa after 24 hrs by well diffusion method; format: functional, Salmonella enterica subsp. enterica serovar Typhi; procedure, shortened: as §1

| Compound | inhibition of growth at 6.25 µg/mL [1] [%] | MIC [2] | inhibition zone (IZ) [3] [mm] | inhibition zone (IZ) [4] [mm] | Activity [5] | inhibition zone (IZ) [6] [mm] | inhibition zone (IZ) [7] [mm] | inhibition zone (IZ) ([7]; Salmonella enterica subsp. enterica serovar Typhi) [mm] |
| --- | --- | --- | --- | --- | --- | --- | --- | --- |
| Cc1ccc(-n2cc(Cn3c(-c4cccc(F)c4)nc4ccccc43)nn2)c(F)c1 | 96 | 3.13 µM and > 6.25 µg/mL | 13 | 18 | Non-toxic | 21 | 18 |  |
| Cc1ccc(-n2cc(Cn3c(-c4cccc(F)c4)nc4ccccc43)nn2)cc1 |  | > 12.5 µg/mL | 20 | 18 | Non-toxic | 19 | 17 |  |
| Fc1cccc(-c2nc3ccccc3n2Cc2cn(-c3ccc(F)cc3F)nn2)c1 | 96 | 0.32 µM and > 6.25 µg/mL | 34 | 33 | Non-toxic | 32 | 31 |  |
| Fc1cccc(-c2nc3ccccc3n2Cc2cn(-c3ccc(C(F)(F)F)cc3)nn2)c1 |  | > 6.25 µg/mL | 13 | 18 | Non-toxic | 21 | 18 |  |
| Cc1ccccc1-n1cc(Cn2c(-c3cccc(F)c3)nc3ccccc32)nn1 |  | > 12.5 µg/mL | 19 | 16 | Non-toxic | 14 | 17 |  |
| COc1ccc(-n2cc(Cn3c(-c4cccc(F)c4)nc4ccccc43)nn2)cc1 | 96 | 6.25 µM and > 6.25 µg/mL | 26 | 20 | Non-toxic | 18 | 21 |  |
| Fc1cccc(-c2nc3ccccc3n2Cc2cn(-c3ccc(F)c(F)c3)nn2)c1 | 96 | 0.34 µM and > 6.25 µg/mL | 31 | 32 | Non-toxic | 30 | 29 |  |
| COc1ccccc1-n1cc(Cn2c(-c3cccc(F)c3)nc3ccccc32)nn1 |  | > 6.25 µg/mL | 24 | 21 | Non-toxic | 19 | 23 |  |
| GENTAMICIN |  |  |  |  |  |  |  | 30 |
| Fc1ccc(-n2cc(Cn3c(-c4cccc(F)c4)nc4ccccc43)nn2)cc1 | 96 | 0.58 µM and > 6.25 µg/mL | 19 | 26 | Non-toxic | 20 | 19 |  |
| Fc1cccc(-c2nc3ccccc3n2Cc2cn(-c3ccccc3)nn2)c1 |  | > 6.25 µg/mL | 28 | 26 | Non-toxic | 17 | 18 |  |
| CO[C@H]1/C=C/O[C@@]2(C)Oc3c(C)c(O)c4c(O)c(c(/C=N/N5CCN(C)CC5)c(O)c4c3C2=O)NC(=O)/C(C)=C\C=C\[C@H](C)[C@H](O)[C@@H](C)[C@@H](O)[C@@H](C)[C@H](OC(C)=O)[C@@H]1C [RIFAMPIN] |  | 0.015 µg/mL (≈ 0.0182 µM) |  |  |  |  |  |  |
| Fc1cccc(-c2nc3ccccc3n2Cc2cn(-c3ccc(F)c(F)c3F)nn2)c1 |  | > 6.25 µg/mL | 33 | 31 | Non-toxic | 29 | 30 |  |
